Experimental data taken from ChEMBL document CHEMBL1155032, “Dendronpholides A-R, cembranoid diterpenes from the chinese soft coral Dendronephthya sp” (J Nat Prod, 2008).
In brackets after ≈: the same amount, converted by molar mass.

test: Cytotoxicity against human […] cells; type: functional, cell-based
Procedure, shortened: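 In vitro assay on the human gastric cancer line BGC-823, one of a panel of human cancer lines. Viability was read out by the MTT method, following a previously published procedure.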

**Q.** Which IC50 does the source give for `C=C1C(=O)O[C@]2(C)CC[C@@H]1C[C@H](O)/C(C)=C/C/C=C(\C)CC[C@@H]2O` here?
**A.** > 10 µg/mL

**Q.** For `C=C(C(=O)OC)[C@@H]1CC[C@@](C)(O)[C@@H]2CC[C@@](C)(O2)[C@@H](OC(C)=O)C/C=C(\C)[C@H](O)C1` [DENDRONPHOLIDE P], which IC50 is on record?
**A.** > 10 µg/mL

**Q.** With `C=C(C(=O)O)[C@@H]1CC[C@@](C)(O)[C@@H]2CC[C@@](C)(O2)[C@@H](OC(C)=O)CC[C@](C)(OC)[C@H](O)C1` [DENDRONPHOLIDE K] as the compound, how does the IC50 read?
**A.** > 10 µg/mL

**Q.** With `C=C1C(=O)O[C@]2(C)CC[C@@H]1C[C@@H](O)/C(C)=C/C/C=C(\C)CC[C@@H]2OC(C)=O` [DENDRONPHOLIDE B] as the compound, how does the IC50 read?
**A.** > 10 µg/mL

**Q.** Which IC50 does the source give for `C=C1C(=O)O[C@]2(C)CC[C@@H]1C[C@@H](OC(C)=O)[C@@]1(C)CC[C@H](O1)[C@@](C)(O)CC[C@@H]2OC(C)=O` [DENDRONPHOLIDE Q] here?
**A.** > 10 µg/mL

**Q.** With `C=C1C(=O)O[C@]2(C)CC[C@@H]1C[C@H](O)/C(C)=C/C/C=C(\C)CC[C@@H]2OC(C)=O` [DENDRONPHOLIDE A] as the compound, how does the IC50 read?
**A.** > 10 µg/mL

**Q.** For `C=C(C(=O)O)[C@@H]1CC[C@@](C)(O)[C@@H](OC(C)=O)CCC(=C)[C@@H]2CC[C@@](C)(O2)[C@H](O)C1` [DENDRONPHOLIDE R], which IC50 is on record?
**A.** > 10 µg/mL

**Q.** For `C=C(C(=O)OCC)[C@@H]1CC[C@@](C)(O)[C@@H]2CC[C@@](C)(O2)[C@@H](OC(C)=O)C/C=C(\C)[C@H](O)C1` [DENDRONPHOLIDE O], which IC50 is on record?
**A.** > 10 µg/mL

**Q.** With `C=C(C(=O)OC)[C@@H]1CC[C@@](C)(O)[C@@H](O)CC/C(C)=C/C/C=C(\C)[C@@H](O)C1` [DENDRONPHOLIDE C] as the compound, how does the IC50 read?
**A.** 0.05 µg/mL (≈ 0.136 µM)

**Q.** Which IC50 does the source give for `C=C(C(=O)O)[C@@H]1CC[C@@](C)(O)[C@@H]2CC[C@@](C)(O2)[C@@H](O)CC[C@](C)(O)[C@H](OC(C)=O)C1` [DENDRONPHOLIDE J] here?
**A.** 0.2 µg/mL (≈ 0.467 µM)

**Q.** For `C=C(C(=O)OC)[C@@H]1CC[C@@](C)(O)[C@@H]2CC[C@@](C)(O2)[C@@H](OC(C)=O)CC[C@]2(C)O[C@H]2C1` [DENDRONPHOLIDE G], which IC50 is on record?
**A.** 0.02 µg/mL (≈ 0.0471 µM)

**Q.** Which IC50 does the source give for `C=C(C(=O)O)[C@@H]1CC[C@@](C)(O)[C@@H]2CC[C@@](C)(O2)[C@@H](OC(C)=O)CC[C@](C)(O)[C@H](O)C1` [DENDRONPHOLIDE I] here?
**A.** > 10 µg/mL
